Experimental data pooled from the literature.
Compare with care: the assays were run in different laboratories.
CDK6 with cyclin D1: Cyclin-dependent kinase 6, with cyclin D1 (CDK6, Homo sapiens, UniProt Q00534)
CDK6 with cyclin D3: Cyclin-dependent kinase 6, with cyclin D3 (CDK6, Homo sapiens, UniProt Q00534)
CDK6: Cyclin-dependent kinase 6 (CDK6, Homo sapiens, UniProt Q00534)

CC(C)(C)c1nc2c(s1)c1nc(N)ncc1c1ccc(NS(=O)(=O)c3c(F)cccc3F)c(F)c12  remaining activity (CDK6 with cyclin D1; enzyme activity; inhibitor; radiometric; 1 µM): 113%
O=C1NC(=O)c2cc(Nc3ccc(F)cc3)c(Nc3ccc(F)cc3)cc21  remaining signal (CDK6 with cyclin D3; cell-free assay; 0.5 µM): 89.9%
CCN(CC)CCNC(=O)c1c(C)[nH]c(/C=C2\C(=O)Nc3ccc(F)cc32)c1C  inhibition (CDK6 with cyclin D3; enzyme activity; inhibitor; 10 µM): 73%
O=C(Nc1cnn(-c2csc(C(=O)NC3COC3)c2)c1)Nc1c(F)cccc1Cl  remaining activity (CDK6 with cyclin D1; enzyme activity; inhibitor; 5 µM): 105%
CCN(CC)c1ccc(C2=NNC(=O)CC2C)cc1[N+](=O)[O-] (centres unmarked)  remaining activity (CDK6 with cyclin D3; enzyme activity; inhibitor; 10 µM): 90%
N#CCCc1ccc2c(c1)-c1[nH]c3ccc([N+](=O)[O-])cc3c1CC(=O)N2  remaining signal (CDK6 with cyclin D1; cell-free assay; 0.5 µM): 6.79%
O=C(Nc1cnn(-c2csc(C(=O)NC3COC3)c2)c1)Nc1ccccc1Cl  remaining activity (CDK6 with cyclin D1; enzyme activity; inhibitor; 5 µM): 95.4%
O=C1Nc2ccc(Cl)cc2C1=Cc1cc(Cl)c(O)c(Cl)c1  remaining signal (CDK6 with cyclin D3; cell-free assay; 0.5 µM): 94.1%
Nc1nc(Nc2ccc(S(N)(=O)=O)cc2)sc1C(=O)c1ccccc1[N+](=O)[O-]  inhibition (CDK6; enzyme activity; inhibitor; 0.1 µM): 85%
CC(C)c1ccc(NC(=O)c2cccs2)c(-c2nc3ccccc3[nH]c2=O)c1  activity vs control (CDK6 with cyclin D3; enzyme activity; inhibitor; 1 µM): 114%
Cn1cnc(Br)c1C1=CN(c2ncnc3[nH]cnc23)CCS1  inhibition (CDK6; enzyme activity; inhibitor; radiometric; 50 nM): 22%
CC(C)(O)[C@H]1CC[C@H](Nc2ccc3ncc(-c4cccc(C(F)(F)F)c4)n3n2)CC1  remaining activity (CDK6 with cyclin D1; enzyme activity; inhibitor; 1 µM): 101%
Cc1ccc(Nc2nccc(N(C)c3ccc4c(C)n(C)nc4c3)n2)cc1S(N)(=O)=O  inhibition (CDK6 with cyclin D3; enzyme activity; inhibitor; 0.3 µM): -7%
Cc1cc(NC(=O)c2cccc3cc(-c4cccc5[nH]nc(N)c45)ccc23)ccc1F  activity vs control (CDK6 with cyclin D3; enzyme activity; inhibitor; 0.1 µM): 94%
CC(C)(C)c1nc(-c2cccc(NS(=O)(=O)c3c(F)cccc3F)c2F)c(-c2ccnc(N)n2)s1  remaining activity (CDK6 with cyclin D3; enzyme activity; inhibitor; radiometric; 1 µM): 74%
CNC(=O)c1cc(Oc2ccc(NC(=O)Nc3ccc(Cl)c(C(F)(F)F)c3)cc2)ccn1  inhibition (CDK6 with cyclin D3; enzyme activity; inhibitor; 10 µM): -5%
Cc1ccc(NC(=O)c2ccc(C)c(C(F)(F)F)c2)cc1C#Cc1nn(C2CCC(O)CC2)c2ncnc(N)c12 (centres unmarked)  remaining signal (CDK6 with cyclin D3; cell-free assay; 10 µM): 120%
